The record followed here is ChEMBL document CHEMBL1145015, “Structure-activity relationships of 1,2,4-benzotriazine 1,4-dioxides as hypoxia-selective analogues of tirapazamine” (J Med Chem, 2003).

In general, IC50 refers to the midpoint of a concentration-inhibition curve. A high value points to lower potency. One may read the logP as the decadic logarithm of the partition coefficient of the neutral form, usually between octanol and water. Low values mean lower lipophilicity, high ones higher lipophilicity.

Data set [1] is described as follows: Concentration required to reduce plating efficiency to 10 percent of controls, under hypoxic conditions in mouse SCCVII tumor cells. Type of data set: functional, SCC-7. The method in brief:
(§1)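 SCCVII cells plated in glass dishes (2×10^5 to 1×10^6 per dish) 1–2 days ahead. Drug freshly dissolved, given in complete medium for 1 h at 37 °C with shaking. Hypoxia (<200 ppm O2) by repeated evacuation/flushing with 95% N2 + 5% CO2; aerobic controls flushed with 95% air + 5% CO2. Cells washed, trypsinized, replated. Crystal violet stain after 10–14 days, >50-cell colonies scored. C10 is the concentration giving 10% of control plating efficiency.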

Data set [2] concerns HT-29. As to the kind of experiment: Inhibitory concentration against human adenocarcinoma HT-29 cell line under aerobic condition. Type of data set: functional, cell-based. The method, boiled down:
(§2)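 SRB proliferation assay in 96-well plates. SCCVII (200 cells) or HT-29 (1000 cells) seeded in αMEM + 10% FCS with glucose (17 mM final) and 100 μM 2'-deoxycytidine, then attached for 3 h. Cells exposed for 4 h at 37 °C to 2-fold serial dilutions in triplicate, either oxic (20% O2, 5% CO2) or in an anaerobic chamber (<0.001% O2). After washing, cells grew for 5 (oxic) or 6 (anoxic) days before SRB staining. IC50 values are the mean of three independent experiments.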

Data set [3] relates to HT-29. As to the kind of experiment: Interexperimental ratio of hypoxic TPZ C10 to hypoxic BTO C10 using human adenocarcinoma HT-29 cell line. The class given is functional.
The nature of data set [4]: Interexperimental difference between the hypoxic and aerobic cytotoxicity using murine SCCVII cell line. The class given is functional, SCC-7.
Data set [5] has as its system SCC-7. As to the kind of experiment: Inhibitory concentration against murine SCCVII cell line under hypoxic condition. The class given is functional, cell-based. To be noted: Mus musculus. The method, boiled down: as §2
Data set [6] is described as follows: Concentration required to reduce plating efficiency to 10 percent of controls, under aerobic conditions in mouse SCCVII tumor cells. Type of data set: functional, SCC-7. The method in brief: as §1
Data set [7] can be described thus: Intraexperimental ratio of hypoxic TPZ C10 to hypoxic BTO C10 in mouse SCCVII tumor cells. The class given is functional, SCC-7. The method in brief:
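Computed within each experiment from the clonogenic SCCVII assay (1 h drug exposure, hypoxia <200 ppm O2 by gas evacuation/flushing, colony counting after 10–14 days). RHT = C10 of TPZ under hypoxia divided by C10 of the analogue under hypoxia.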

In data set [8] the test system is HT-29. As to the kind of experiment: Inhibitory concentration against human adenocarcinoma HT-29 cell line under hypoxic condition. The class given is functional, cell-based. The method, boiled down:
as §2

Data set [9] is described as follows: Interexperimental difference between the hypoxic and aerobic cytotoxicity using human adenocarcinoma HT-29 cell line. Type of data set: functional.
Data set [10] relates to SCC-7. Put plainly: Interexperimental ratio of hypoxic TPZ C10 to hypoxic BTO C10 using murine SCCVII cell line. Type of data set: functional, Mus musculus.
Data set [11] in a line: Intraexperimental difference between the hypoxic and aerobic cytotoxicity in mouse SCCVII tumor cells. Type of data set: functional, SCC-7. The method, boiled down:
(§3)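 Clonogenic SCCVII survival after 1 h drug exposure at 37 °C, either hypoxic (<200 ppm O2, 95% N2/5% CO2) or aerobic (95% air/5% CO2). Colonies of >50 cells counted after 10–14 days. HCR = aerobic C10 / hypoxic C10, with both values from the same experiment.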

Data set [12] concerns SCC-7. As to the kind of experiment: Inhibitory concentration against murine SCCVII cell line under aerobic condition. Type of data set: functional, cell-based. To be noted: Mus musculus. The method in brief: as §2
The nature of data set [13]: Intraexperimental difference between the hypoxic and aerobic cytotoxicity. The class given is functional. The method in brief:
as §3

The nature of data set [14]: Partition coefficient (logP). Type of data set: physicochemical. To be noted: octanol/water. The method in brief: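 Octanol/water partition at pH 7.4, measured by low-volume shake flask. Drug in both the octanol and buffer phases quantified by HPLC.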

Regarding `COc1cccc2c1[n+]([O-])nc(N)[n+]2[O-]`, the C10 is 25.4 µM in data set [1] and more than 135 µM in [6]. For the same compound, the IC50 with HT-29 [2] came to 624 µM; in the data set on SCC-7 [5], 13.5 µM; with HT-29 [8] it was 28.8 µM; with SCC-7 [12], 288 µM. Moreover, the RHT is 0.2 in the data set with HT-29 [3], 0.4 in data set [7] and 0.2 in the data set with SCC-7 [10]. Moreover, the HCR in data set [4] is recorded as 25.7; in [9], 21.9; in data set [11], more than 5.3.
On to `CN(C)c1ccc2c(c1)[n+]([O-])c(N)n[n+]2[O-]`, for which the HCR in data set [13] is listed as less than 1. Besides, the C10 is more than 440 µM in [1] and 440 µM in [6]. In [7], the RHT is reported as less than 0.023.
For the compound `CCN(CC)c1ccc2c(c1)[n+]([O-])nc(N)[n+]2[O-]`, the C10 was more than 72.5 µM in data set [1] and more than 725 µM in data set [6]. The RHT in data set [7] was less than 0.14.
Consider `Nc1n[n+]([O-])c2cccc(F)c2[n+]1[O-]`, for which, in data set [13], the HCR is on record as less than 7.5. The C10 in [1] was 10.2 µM; in data set [6], less than 76.1 µM. In addition, the RHT in data set [7] is 1.
Consider `CS(=O)(=O)c1ccc2c(c1)[n+]([O-])nc(N)[n+]2[O-]`, for which, in [13], the HCR worked out at 7.9. Besides, the values for the C10 in [1] and in [6] were 31.7 µM and 251 µM, respectively. This compound displayed a logP in data set [14] of -1.15. The RHT in data set [7] was 0.32.
With `COc1ccc2c(c1)[n+]([O-])c(N)n[n+]2[O-]`, the C10 in data set [1] was found to be 127 µM. For the same compound, the RHT in data set [7] is 0.08.
In data set [13], `Cc1ccc2c(c1)[n+]([O-])nc(N)[n+]2[O-]` returned an HCR of 125. Moreover, the C10 in [1] is 16.2 µM; in data set [6], 2031 µM. In data set [14], this compound registered a logP of 0.13. Further, the RHT in [7] came out at 0.63.
The compound `CCCCS(=O)(=O)c1ccc2c(c1)[n+]([O-])nc(N)[n+]2[O-]` had an HCR in data set [13] of more than 11.5. In addition, the C10 was 7.76 µM in data set [1] and more than 89.6 µM in data set [6]. Also, in data set [7], the RHT came to 1.3.
`Nc1n[n+]([O-])c2c(Cl)cccc2[n+]1[O-]`: the C10 in [1] amounted to 2.58 µM; in data set [6] it was 102 µM. Also, the logP in [14] was 0.17. For the same compound, the IC50 was 7.7 µM in the data set on HT-29 [2], 0.45 µM in the data set on SCC-7 [5], 0.55 µM in the data set with HT-29 [8] and 8.2 µM in the data set on SCC-7 [12]. The RHT in the data set with HT-29 [3] was determined as 9.6; in [7] it was 3.9; in the data set with SCC-7 [10] it was 5.2. The HCR in data set [4] is 15.9; in data set [11], 39.4.
In the case of `Nc1n[n+]([O-])c2cccc(Cl)c2[n+]1[O-]`, the HCR in data set [13] is recorded as 1.4. The C10 in [1] is 7.46 µM; in [6] it was 10.2 µM. Also, in [14], the logP was 0.07. Also, in data set [7], the RHT is reported as 1.4.
Regarding `Cc1ccc2c(c1)[n+]([O-])c(N)n[n+]2[O-]`, the C10 in data set [1] is 17.4 µM; in data set [6], 2901 µM. The compound further came in with a logP in data set [14] of 0.21. Besides, the IC50 stood at 469 µM with HT-29 [2], 5.6 µM in the data set on SCC-7 [5] and 217 µM in the data set on SCC-7 [12]. The RHT was 0.4 in the data set with HT-29 [3], 0.58 in data set [7] and 0.4 in the data set on SCC-7 [10]. The HCR in data set [4] amounted to 42.6; in data set [11], 166.7.
As to `CN(C)c1ccc2c(c1)[n+]([O-])nc(N)[n+]2[O-]`, in data set [13], the HCR worked out at 13.3. Also, the C10 stood at 237 µM in data set [1] and 3159 µM in [6]. The RHT in data set [7] is 0.043.
Compound `Nc1n[n+]([O-])c2ccc(C(F)(F)F)cc2[n+]1[O-]` showed an HCR in data set [13] of 13.3. Besides, the C10 in data set [1] was determined as 8.23 µM; in [6] it was 110 µM. Also, the RHT in data set [7] is on record as 1.2.
On the same counts, the results for `Cc1cccc2c1[n+]([O-])c(N)n[n+]2[O-]` are less than 10, 38.1 µM, less than 381 µM and 0.27.
On the same counts, the results for `Nc1n[n+]([O-])c2ccc(F)cc2[n+]1[O-]` are 11.2, 10.2 µM, 114 µM and 1.
Take `Nc1n[n+]([O-])c2cc(Cl)ccc2[n+]1[O-]`: the C10 was 9.48 µM in [1] and 271 µM in data set [6]. The compound further returned a logP in [14] of 0.46. Further, the IC50 with HT-29 [2] is 19.8 µM; in the data set on SCC-7 [5], 0.61 µM; in the data set with HT-29 [8], 0.73 µM; in the data set on SCC-7 [12], 12.2 µM. Also, the RHT with HT-29 [3] was 7.2; in data set [7] it was 1.1; in the data set on SCC-7 [10], 3.9. Besides, the HCR in [4] stood at 20.4; in [11], 28.6.
For the compound `CCCCS(=O)(=O)c1cccc2c1[n+]([O-])nc(N)[n+]2[O-]`, the HCR in data set [13] was 21.1. The C10 came to 8.31 µM in data set [1] and 175 µM in [6]. Further, the RHT in [7] amounted to 1.2.
Turning to `CCN(CC)c1ccc2c(c1)[n+]([O-])c(N)n[n+]2[O-]`, the values for the C10 in data set [1] and in data set [6] were more than 50.8 µM and more than 1269 µM, respectively. Besides, the RHT in data set [7] is recorded as less than 0.2.
Consider `COc1ccc2c(c1)[n+]([O-])nc(N)[n+]2[O-]`, for which the HCR in [13] is listed as 100. The C10 in data set [1] came to 19.3 µM; in [6], 1934 µM. For the same compound, in [7], the RHT was determined as 0.53.
Compound `CCN(CC)c1cccc2c1[n+]([O-])nc(N)[n+]2[O-]` registered an HCR in data set [13] of 16.7. Also, the C10 in data set [1] is 114 µM; in data set [6] it was 1904 µM. The compound also gave a logP in data set [14] of 0.82. For the same compound, the RHT in data set [7] came out at 0.089.
Take `Cc1cccc2c1[n+]([O-])nc(N)[n+]2[O-]`: the HCR in data set [13] was determined as 102.9. Besides, the C10 in data set [1] stood at 24.7 µM; in data set [6] it was 2538 µM. In data set [14], this compound yielded a logP of 0.24. In data set [7], the RHT was 0.41.
`CCCCS(=O)(=O)c1ccc2c(c1)[n+]([O-])c(N)n[n+]2[O-]` had an HCR in [13] of less than 6.3. In addition, the C10 is 16.2 µM in [1] and less than 102 µM in data set [6]. Moreover, in data set [7], the RHT amounted to 0.63.
As to `CCN(CC)c1cccc2c1[n+]([O-])c(N)n[n+]2[O-]`, in [13], the HCR turned out to be 0.87. Besides, the C10 came out at 67.7 µM in data set [1] and 58.7 µM in data set [6]. Besides, the RHT in data set [7] is on record as 0.15.
`CN(C)c1cccc2c1[n+]([O-])nc(N)[n+]2[O-]` yielded an HCR in [13] of 17.6. Also, the C10 in data set [1] turned out to be 157 µM; in data set [6] it was 2769 µM. Besides, in [7], the RHT came out at 0.065.
On the same counts, the results for `COc1cccc2c1[n+]([O-])c(N)n[n+]2[O-]` are 0.83, 58 µM, 47.9 µM and 0.18.
For `CS(=O)(=O)c1ccc2c(c1)[n+]([O-])c(N)n[n+]2[O-]`, in that order: less than 10.5, 26.1 µM, less than 274 µM and 0.39.
With `Nc1n[n+]([O-])c2c(C(F)(F)F)cccc2[n+]1[O-]`, in data set [13], the HCR turned out to be 112.5. Moreover, the C10 in data set [1] is 5.56 µM; in [6] it was 626 µM. This compound came in with a logP in data set [14] of 0.53. In addition, the RHT in data set [7] came out at 1.8.
